# Assay results reported in the RNAGym collection of RNA variant scans (doi:10.1002/anie.201605470).
# B1: Osa-1-4 twister ribozyme (parent)
# chain: CCGCCUAACACUGCCAAUGCCGGUCCCAAGCCCGGAUAAAAGUGGAGGGGGCGG
# Variants of: B1
# Assay: self-cleavage, relative activity (ratio to wild type); higher = more cleavage; co-transcriptional
# How it was run: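 The 48 positions downstream of the cleavage site in a 54-nucleotide Oryza sativa twister ribozyme template were synthesised at 97 % wild-type base and 1 % of each other base. The template was transcribed in vitro at 37 °C for 2 h, with self-cleavage allowed during transcription. Reads with or without upstream sequence after deep sequencing marked cleavage status, and relative activity is fraction cleaved normalised to wild type.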
row,Variant,self-cleavage
1,CCGCCUAACACAGCCAAUGCCGGUCCCAAGCCCGGAUACAAGUGGAGGGGGCGG,0.44
2,CCGCCUAACACCGCCAAUGCCGGUCCCAAGCCCGGAUACAAGUGGAGGGGGCGG,0.11
3,CCGCCUAACACGGCCAAUGCCGGUCCCAAGCCCGGAUACAAGUGGAGGGGGCGG,0.11
4,CCGCCUAACACUGCCAAUGCCGGUCCCAAGCCCGGAUACAAGUGGAGGUGGCGG,0.06
5,CCGCCUAACACUGCCAAUGCCGGUCCCAAGCCCGGAUACAAGUGGAGGCGGCGG,0.06
6,CCGCCUAACACUGCCAAUGCCGGUCCCAAGCCCGGAUACAAGUGGAGGAGGCGG,0.07
7,CCGCCUAACACUGCCAAUGCCGGACCCAAGCCCGGAUACAAGUGGAGGGGGCGG,0.05
8,CCGCCUAACACUGCCAAUGCCGGGCCCAAGCCCGGAUACAAGUGGAGGGGGCGG,0.03
9,CCGCCUAACACUGCCAAUGCCGGCCCCAAGCCCGGAUACAAGUGGAGGGGGCGG,0.06
10,CCGCCUAACACUGCCAAUGCCGGUCCCAAGCCCGGAUACAAGUGGAGGGGCCGG,0.05
11,CCGCCUAACACUGCCAAUGCCGGUCCCAAGCCCGGAUACAAGUGGAGGGGACGG,0.53
12,CCGCCUAACACUGCCAAUGCCGGUCCCAAGCCCGGAUACAAGUGGAGGGGUCGG,0.21
13,CCGCCUAACACUGCCAAUGCCGGUCCCAAGCCCGGAUACAAGUGUAGGGGGCGG,0.06
14,CCGCCUAACACUGCCAAUGCCGGUCCCAAGCCCGGAUACAAGUGCAGGGGGCGG,0.05
15,CCGCCUAACACUGCCAAUGCCGGUCCCAAGCCCGGAUACAAGUGAAGGGGGCGG,0.08
16,CCGCCUAACACUGCCAAUGCCGGUCCCAAGCCCGGAUACAAGUGGAGGGGGCGC,0.6
17,CCGCCUAACACUGCCAAUGCCGGUCCCAAGCCCGGAUACAAGUGGAGGGGGCGA,0.62
18,CCGCCUAACACUGCCAAUGCCGGUCCCAAGCCCGGAUACAAGUGGAGGGGGCGU,0.65
19,CCGCCUAGCACUGCCAAUGCCGGUCCCAAGCCCGGAUAGAAGUGGAGGGGGCGG,0.35
20,CCGCCUACCACUGCCAAUGCCGGUCCCAAGCCCGGAUAGAAGUGGAGGGGGCGG,0.08
21,CCGCCUAUCACUGCCAAUGCCGGUCCCAAGCCCGGAUAGAAGUGGAGGGGGCGG,0.17
22,CCGCCUAACACUGCCAAUGCCGGUCCCAAGCCCGGAUACAAGUGGACGGGGCGG,0.06
23,CCGCCUAACACUGCCAAUGCCGGUCCCAAGCCCGGAUACAAGUGGAAGGGGCGG,0.08
24,CCGCCUAACACUGCCAAUGCCGGUCCCAAGCCCGGAUACAAGUGGAUGGGGCGG,0.1
25,CCGCCUAACACUGCCAAUGCCGGUCCCAAGCCCGGAUACAAGCGGAGGGGGCGG,0.16

row,Variant,self-cleavage
1,CCGCCUAACACUGCCAAUGCCGGUCCCAAGCCCGGAUACAAGAGGAGGGGGCGG,0.33
2,CCGCCUAACACUGCCAAUGCCGGUCCCAAGCCCGGAUACAAGGGGAGGGGGCGG,0.16
3,CCGCCUAACACUGCCAAUGCCGGUCCCAAGCCCGGAUACAAGUGGAGGGGGCAG,0.37
4,CCGCCUAACACUGCCAAUGCCGGUCCCAAGCCCGGAUACAAGUGGAGGGGGCCG,0.06
5,CCGCCUAACACUGCCAAUGCCGGUCCCAAGCCCGGAUACAAGUGGAGGGGGCUG,0.12
6,CCGCCUAACACUGCCAAGGCCGGUCCCAAGCCCGGAUACAAGUGGAGGGGGCGG,0.83
7,CCGCCUAACACUGCCAACGCCGGUCCCAAGCCCGGAUACAAGUGGAGGGGGCGG,0.96
8,CCGCCUAACACUGCCAAAGCCGGUCCCAAGCCCGGAUACAAGUGGAGGGGGCGG,0.93
9,CCGCCUAACACUGCCAAUGCCGGUCCCAAGCCCGGAUAGCAGUGGAGGGGGCGG,0.05
10,CCGCCUAACACUGCCAAUGCCGGUCCCAAGCCCGGAUACAAGUGGAGGGAGCGG,0.64
11,CCGCCUAACACUGCCAAUGCCGGUCCCAAGCCCGGAUACAAGUGGAGGGCGCGG,0.67
12,CCGCCUAACACUGCCAAUGCCGGUCCCAAGCCCGGAUACAAGUGGAGGGUGCGG,1
13,CCGCCUAACACUGCCAAUGCCGGUCCCAAGCCCGGAUACAAGUGGAGUGGGCGG,0.05
14,CCGCCUAACACUGCCAAUGCCGGUCCCAAGCCCGGAUACAAGUGGAGAGGGCGG,0.06
15,CCGCCUAACACUGCCAAUGCCGGUCCCAAGCCCGGAUACAAGUGGAGCGGGCGG,0.05
16,CCGCCUAACACUGCCAAUGCCGGUCCCAAGCCCGGAUACAAGUUGAGGGGGCGG,0.88
17,CCGCCUAACACUGCCAAUGCCGGUCCCAAGCCCGGAUACAAGUCGAGGGGGCGG,0.93
18,CCGCCUAACACUGCCAAUGCCGGUCCCAAGCCCGGACACAAGUGGAGGGGGCGG,1.02
19,CCGCCUAACACUGCCAAUGCCGGUCCCAAGCCCGGAGACAAGUGGAGGGGGCGG,0.98
20,CCGCCUAACACUGCCAAUGCCGGUCCCAAGCCCGGAAACAAGUGGAGGGGGCGG,0.92
21,CCGCCUAACACUGCCAAUGCCGGUCCCAAGCCCGGAUAGAAGUGGAGGGGGCGG,1
22,CCGCCUCACACUGCCAAUGCCGGUCCCAAGCCCGGAUAGAAGUGGAGGGGGCGG,0.04
23,CCGCCUUACACUGCCAAUGCCGGUCCCAAGCCCGGAUAGAAGUGGAGGGGGCGG,0.08
24,CCGCCUGACACUGCCAAUGCCGGUCCCAAGCCCGGAUAGAAGUGGAGGGGGCGG,0.31
